Sampled rows, rich in hits. Any-hit rate of the full collection: about 2.6%.
Apaf1 inhib: inhibitors of human Apaf-1 apoptosome | O14727 | reconstituted apoptosome caspase-3 activity, DEVD-Rh110 fluorescence | 330,000 tested, 0.71% active | inhibition, % at 20 µM; active = inhibition of at least 40% at 20 µM;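 note: plate controls were DMSO wells for no effect and DEVD-CHO caspase inhibitor wells for full effect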
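System: Apoptosome proteins | Medium: Hepes pH 7.5 with detergent and BSA | Also added: Cytochrome c trigger plus (Z-DEVD)2-Rh110 caspase-3 substrate | Incubation: 30 min compound preincubation, 50 min activation, room temperature | Detection: Rhodamine 110 fluorescence at Ex 480/Em 540 nm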
GSTO1 counter: GSTO1 inhibition, counter-screen for RBBP9 inhibitors. recombinant GSTO1, activity-based probe fluorescence polarization. 300,000 tested, 1.1% active. inhibition, % at 5.96 µM. AID 1974. P78417;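 active = inhibition above the campaign mean inhibition plus 3 SD, cut at about 35% in these data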;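 note: 0% = GSTO1-1 with DMSO and 100% = wells lacking GSTO1-1 enzyme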
Target sequence (P78417 whole entry, looked up): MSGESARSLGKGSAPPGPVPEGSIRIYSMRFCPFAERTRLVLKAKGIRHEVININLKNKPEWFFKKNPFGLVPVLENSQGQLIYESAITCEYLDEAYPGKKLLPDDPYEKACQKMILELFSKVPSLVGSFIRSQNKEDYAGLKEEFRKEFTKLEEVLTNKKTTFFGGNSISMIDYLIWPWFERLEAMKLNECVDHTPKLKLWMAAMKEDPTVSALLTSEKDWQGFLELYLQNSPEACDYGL
PAD4 FP inh: inhibitors of human PAD4; inhibition, % at 6.36 µM; 330,000 tested, 0.41% active; AID 485272; Q9UM07; recombinant PAD4, RCA probe fluorescence polarization;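 active = percent inhibition above a cutoff equal to the mean of all tested compounds plus 3 SD, cut at about 15% in these data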;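 note: 0% = PAD4 with RCA probe and DMSO and 100% = probe without PAD4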
PRMT1 inh: PRMT1 (human) inhibition, primary screen; Q99873; recombinant PRMT1, activity-based probe fluorescence polarization; inhibition, % at 2.79 µM; 370,000 tested, 1.3% active;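 active = inhibition above about 21% made by adding two undisclosed values, limit read from the data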
TDP2 inh: blocks human TDP2 phosphodiesterase activity. recombinant TDP2, T5PNP hydrolysis, p-nitrophenol absorbance 415 nm. 370,000 tested, 0.34% active. O95551. inhibition, % at 12.8 µM;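 active = inhibition above the mean of all tested compounds plus 3 SD, set per campaign, cut at about 25% in these data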;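 note: 0% = DMSO with enzyme and 100% = buffer with substrate but no TDP2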
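System – recombinant human TDP2 · Quantity – TDP2 enzyme at 120 nM final · Doses – single concentration, 12.8 µM nominal, with 1% DMSO · Incubation – 2 h at 37 °C · Measured by – epi absorbance of p-nitrophenol freed from T5PNP by hydrolysis · Read-out – % inhibition relative to enzyme-containing and enzyme-free wells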
Apaf-1 inh conf2: confirmation of Apaf-1 inhibitors. shares compounds with Apaf1 inhib. reconstituted apoptosome, caspase-3 DEVD-Rh110 fluorescence. inhibition, % at 20 µM. 1,800 tested, 25% active. AID 504614;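 active = mean inhibition of at least 40% at 20 µM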;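 note: plate controls were DMSO wells for no effect and DEVD-CHO caspase inhibitor control wells for full effect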
Rh110 quench: Rh110 signal interference in Apaf-1 inhibitor counter-screen. shares compounds with Apaf1 inhib. Rh110 fluorescence interference, quenched caspase reaction. activation (fluorescence interference), % at 20 µM. 1,800 tested, under 10 active;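 active = signal rise of 40% or more at 20 µM, treated as a fluorescence artifact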
Apaf1 inh interf: Apaf-1 inhibitor counter-screen fluorescence artifact; shares compounds with Apaf1 inhib; fluorescence interference counterscreen, Apaf-1 assay format; IC50, µM; 460 tested, under 10 active; call rule not given here
The depositor's hits bear a star; / = not tested or not shown.

SMILES	Apaf1 inhib	GSTO1 counter	PAD4 FP inh	PRMT1 inh	TDP2 inh	Apaf-1 inh conf2	Rh110 quench	others
Cc1ccc(-n2c(N)c(C(=O)N3CCOCC3)sc2=S)cc1	-19	-3	0	8	-2	/	/
O=C(NNc1nc(-c2ccccc2)cs1)c1ccccc1	-6	3	2	3	-9	/	/
Cc1c(CCOC(=O)CC23CC4CC(CC(C4)C2)C3)sc[n+]1CC(=O)c1ccc(Br)cc1	49*	-9	-5	-1	0	32	16
CCCOc1ccc(N2C(=O)CC(NCc3cccnc3)C2=O)cc1 (stereo unspecified)	-2	-3	-2	19	15	/	/
CN(C)c1cccc2c1c(NC(=O)Nc1ccccc1)nn2C	82*	13	-3	8	15	6	7
CC(C)n1nnnc1C1c2ccccc2OCC(=O)N1Cc1cccc(C(F)(F)F)c1 (stereo unspecified)	/	/	/	2	0	/	/
CCN1C(=O)[C@@H]2[C@@H](c3ccc(-c4ccc(F)cc4)cc3)N3CCCC[C@@]3(C(=O)OC)[C@@H]2C1=O	8	1	-1	1	-3	/	/
CCC(CC)NC(=O)Cc1ccc(F)cc1	-13	-1	-3	-1	-3	/	/
C=CCn1c(SCC(=O)Nc2sccc2C(N)=O)nc2sc(CC)cc2c1=O	42*	8	-5	0	-7	36	7
CN(C)CCCNC(=O)C[C@H]1C[C@H](C(=O)N2CCCCC2)[C@@]2(CCc3ccccc3)c3[nH]c4ccc(Cl)cc4c3CCN2C1=O	74*	/	0	1	7	29	21
CN1CCc2c(C#N)c(N3CCCCC3)nc(NCc3ccccc3)c2C1	52*	6	-4	1	-3	21	11
CC(=O)N(C)C1=C(O)c2ccccc2C(=O)C1=O	40*	4	-20	-4	5	17	14
Nc1c(C2CCCCC2)c(=O)on1C(=O)c1ccccc1	/	/	/	-1	-15	/	/
Cc1nc(NC(=O)c2ccccc2)sc1-c1csc(Nc2cccc(Cl)c2)n1	-14	-19	-13	/	/	/	/
CC(NC(=O)c1ccc(Cl)c(Cl)c1)c1ccc(-c2ccccc2)cc1 (stereo unspecified)	13	2	-2	-2	8	/	/
COC(=O)NNC(=O)c1ccc(Cl)cc1Cl	7	5	-3	-1	-5	/	/
CCN(CC)c1ccc2cc(C(C)=O)c(=O)oc2c1	2	1	3	-24	-7	/	/
CCN(c1ccccc1)S(=O)(=O)c1cccc(C(=O)NCCN2CCOCC2)c1	44*	/	0	-4	-11	6	8
Cc1c(CCC(C)C)c(=O)n2c([nH]c3ccccc32)c1C#N	60*	-13	2	/	/	65*	-2	Apaf1 inh interf=>100
COC(=O)C1=C(C)N(Cc2ccccc2)C(=NCc2cc(OC)c(OC)c(OC)c2)N[C@H]1CCc1ccccc1	48*	/	2	3	-5	14	5
C=CCN1[C@H](Cc2ccccc2)COc2cccc(N3CCSCC3)c2S1(=O)=O	/	/	/	2	4	/	/
CCOc1cc(CNc2ccc(N3CCCCC3)cc2)cc(Br)c1OCC(=O)NC(C)(C)C	44*	33	3	8	12	12	-2
COC(=O)[C@]12CCCCC=C1N(Cc1ccc(OC)cc1)C(=O)[C@@H]2CC(=O)N1CCSCC1	/	/	/	0	-7	/	/
Cc1ccc(-c2nn3c(C)nnc3c3ccccc23)cc1S(=O)(=O)NC(C)c1ccccc1 (stereo unspecified)	57*	-9	0	3	0	61*	8	Apaf1 inh interf=>100
COC(=O)C[C@@H]1CC[C@H]2[C@H](COc3ccc(NC(=O)C4CCC4)cc3C(=O)N2C)O1	/	/	/	-3	6	/	/
SMILES	Apaf1 inhib	GSTO1 counter	PAD4 FP inh	PRMT1 inh	TDP2 inh	Apaf-1 inh conf2	Rh110 quench	others
CCOc1ccc(NC(=S)Nc2cccc3ccccc23)cc1	66*	3	-1	2	-2	-16	1
CC1CCN(C(=O)CNC(=O)CNC(=O)Cc2ccccc2)CC1	6	2	-1	-1	-7	/	/
COC(=O)C1=C(C)N(Cc2ccccc2)C(=NCc2ccccc2)N[C@H]1c1cccc(F)c1	41*	2	-8	0	-9	18	10
O=c1c(Cl)c(O)ccn1C1OC(CO)C(O)C1O (stereo unspecified)	/	/	/	-2	3	/	/
CN(C)C=Nc1ccc2nc3c(cc2c1)[nH]c1ccccc13	46*	25	-9	3	3	44*	-2	Apaf1 inh interf=>100
COc1ccc(NC(=S)Nc2cccc3cnccc23)cc1	95*	-2	-10	5	16	17	-3
CC(C)(C)CC(=O)Nc1cc(S(=O)(=O)N2CCCCCC2)ccc1Cl	2	0	3	1	-9	/	/
CCS(=O)(=O)N1Cc2cc(C(=O)N(C)C)nc(-c3cccc(-c4ccc(F)cc4)c3)c2[C@H]1CCO	/	/	/	0	0	/	/
Cc1c(Cl)cccc1N=C1SCCN1C(=O)CN1C(=O)NC2(CCCC2)C1=O	40*	-3	-5	-1	5	17	-3
CC1=C(CC(=O)c2ccccc2)C(=O)c2ccccc2C1=O	45*	51*	4	3	6	40*	8	Apaf1 inh interf=>100
Cc1nn2c(-c3ccncc3)nnc2c2ccccc12	74*	2	-3	-1	9	86*	1	Apaf1 inh interf=>100
